Among the data in ChEMBL document CHEMBL1667774, “Synthesis and evaluation of a class of new coumarin triazole derivatives as potential antimicrobial agents” (2011) are MIC values, retold here.

Values after ≈ are worked out from the molar mass of the structure shown.

Assay [1] deals with Staphylococcus aureus. Put plainly: Antimicrobial activity against methicillin-resistant Staphylococcus aureus N 315 by twofold broth dilution method. The assay is classed as functional. The method, boiled down: (§1)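 Antibacterial MIC, determined by two-fold serial broth dilution following the NCCLS-recommended method. Clinical antimicrobial drugs were run alongside as positive controls.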
(In general: Dilution methods test growth across graded concentrations, often in twofold steps.)

Another assay concerns Micrococcus luteus. Kind of assay: Antimicrobial activity against Micrococcus luteus ATCC 4698 by twofold broth dilution method. The assay is classed as functional. In outline: (§2)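 Two-fold broth dilution in 96-well micro-test plates, following NCCLS recommendations. Enoxacin and Chloromycin served as positive controls for bacteria, and Fluconazole for fungi. The read-out is the MIC in µg/mL.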

For another assay, the system named is Salmonella typhi. Put plainly: Antimicrobial activity against Salmonella typhi ATCC 9484 by twofold broth dilution method. The note with it: Salmonella enterica. The assay is classed as functional, Salmonella enterica subsp. enterica serovar Typhi. The method, boiled down:
as §1

For assay [2], the system named is Staphylococcus aureus. Kind of assay: Antimicrobial activity against Staphylococcus aureus ATCC 25923 by twofold broth dilution method. In kind it is functional. The method, boiled down: as §2
The test system of the next assay is Aspergillus fumigatus. Kind of assay: Antifungal activity against Aspergillus fumigatus ATCC 96918 by twofold broth dilution method. In kind it is functional. In outline: as §2
The next assay deals with Escherichia coli. Kind of assay: Antimicrobial activity against Escherichia coli ATCC 25922 by twofold broth dilution method. In kind it is functional. The method, boiled down: as §2
A further assay deals with Proteus vulgaris. Kind of assay: Antimicrobial activity against Proteus vulgaris ATCC 6896 by twofold broth dilution method. The assay is classed as functional. The method, boiled down: as §2
Another assay deals with Shigella dysenteriae. Kind of assay: Antimicrobial activity against Shigella dysenteriae ATCC 49550 by twofold broth dilution method. In kind it is functional. The method, boiled down:
as §1

For another assay, the system named is Candida albicans. Kind of assay: Antifungal activity against Candida albicans ATCC 76615 by twofold broth dilution method. The assay is classed as functional. The method, boiled down: as §2
The test system of the next assay is Bacillus subtilis. Kind of assay: Antimicrobial activity against Bacillus subtilis ATCC 6633 by twofold broth dilution method. In kind it is functional. The method, boiled down: as §2
For a further assay, the system named is Saccharomyces cerevisiae. Kind of assay: Antifungal activity against Saccharomyces cerevisiae ATCC 9763 by twofold broth dilution method. The assay is classed as functional. In outline: as §2

For orientation: MIC means the lowest concentration that inhibits growth of the organism. Low readings indicate a more susceptible organism, high ones a less susceptible organism.

For `Cc1cc(=O)oc2cc(OCCCCCCBr)cc(OCCCCCCBr)c12`, the MIC in the assay on Staphylococcus aureus [1] is 512 µg/mL (≈ 988 µM); with Micrococcus luteus it was 128 µg/mL (≈ 247 µM); with Salmonella typhi it was 512 µg/mL (≈ 988 µM); against Staphylococcus aureus [2], 256 µg/mL (≈ 494 µM); in the assay on Aspergillus fumigatus it was 128 µg/mL (≈ 247 µM); in the assay on Escherichia coli, 512 µg/mL (≈ 988 µM). Besides, the MIC against Proteus vulgaris was 512 µg/mL (≈ 988 µM); in the assay with Shigella dysenteriae it was 512 µg/mL (≈ 988 µM); against Candida albicans, 128 µg/mL (≈ 247 µM); with Bacillus subtilis, 128 µg/mL (≈ 247 µM); against Saccharomyces cerevisiae, 128 µg/mL (≈ 247 µM).
`Cc1cc(=O)oc2cc(OCc3ccc(CBr)cc3)ccc12`: the MIC stood at 512 µg/mL (≈ 1430 µM) in the assay on Staphylococcus aureus [1]; 256 µg/mL (≈ 713 µM) against Micrococcus luteus; 512 µg/mL (≈ 1430 µM) against Salmonella typhi; 256 µg/mL (≈ 713 µM) with Staphylococcus aureus [2]; 256 µg/mL (≈ 713 µM) in the assay with Aspergillus fumigatus; 512 µg/mL (≈ 1430 µM) with Escherichia coli. Further, the MIC in the assay with Proteus vulgaris amounted to 512 µg/mL (≈ 1430 µM); with Shigella dysenteriae, 512 µg/mL (≈ 1430 µM); with Candida albicans, 256 µg/mL (≈ 713 µM); in the assay with Bacillus subtilis it was 256 µg/mL (≈ 713 µM); in the assay with Saccharomyces cerevisiae it was 256 µg/mL (≈ 713 µM).
Turning to `Cc1cc(=O)oc2cc(OCCCCBr)cc(OCCCCBr)c12`, the MIC turned out to be 512 µg/mL (≈ 1110 µM) in the assay with Staphylococcus aureus [1]; 256 µg/mL (≈ 554 µM) in the assay on Micrococcus luteus; 256 µg/mL (≈ 554 µM) with Salmonella typhi; 256 µg/mL (≈ 554 µM) against Staphylococcus aureus [2]; 256 µg/mL (≈ 554 µM) in the assay with Aspergillus fumigatus; 512 µg/mL (≈ 1110 µM) with Escherichia coli. The MIC in the assay with Proteus vulgaris stood at 256 µg/mL (≈ 554 µM); in the assay on Shigella dysenteriae, 256 µg/mL (≈ 554 µM); with Candida albicans, 128 µg/mL (≈ 277 µM); in the assay with Bacillus subtilis, 128 µg/mL (≈ 277 µM); against Saccharomyces cerevisiae, 256 µg/mL (≈ 554 µM).
As for `Cc1cc(=O)oc2cc(OCc3ccc(CBr)cc3)cc(OCc3ccc(CBr)cc3)c12`, the MIC turned out to be 512 µg/mL (≈ 917 µM) in the assay with Staphylococcus aureus [1]; 256 µg/mL (≈ 459 µM) against Micrococcus luteus; 256 µg/mL (≈ 459 µM) with Salmonella typhi; 256 µg/mL (≈ 459 µM) in the assay with Staphylococcus aureus [2]; 256 µg/mL (≈ 459 µM) in the assay on Aspergillus fumigatus; 512 µg/mL (≈ 917 µM) in the assay on Escherichia coli. The MIC with Proteus vulgaris is 512 µg/mL (≈ 917 µM); against Shigella dysenteriae it was 512 µg/mL (≈ 917 µM); in the assay on Candida albicans, 256 µg/mL (≈ 459 µM); against Bacillus subtilis, 128 µg/mL (≈ 229 µM); against Saccharomyces cerevisiae, 256 µg/mL (≈ 459 µM).
As to `Cc1cc(=O)oc2cc(OCCCCCOc3ccc4c(C)cc(=O)oc4c3)ccc12`, the MIC against Staphylococcus aureus [1] is 256 µg/mL (≈ 609 µM); in the assay with Micrococcus luteus it was 128 µg/mL (≈ 304 µM); in the assay on Salmonella typhi, 512 µg/mL (≈ 1220 µM); in the assay with Staphylococcus aureus [2], 128 µg/mL (≈ 304 µM); with Aspergillus fumigatus, 512 µg/mL (≈ 1220 µM); against Escherichia coli it was 256 µg/mL (≈ 609 µM). Further, the minimal inhibitory concentration (MIC) in the assay on Proteus vulgaris was 512 µg/mL (≈ 1220 µM); in the assay with Shigella dysenteriae it was 512 µg/mL (≈ 1220 µM); in the assay on Candida albicans it was 512 µg/mL (≈ 1220 µM); against Bacillus subtilis, 256 µg/mL (≈ 609 µM); in the assay with Saccharomyces cerevisiae it was 256 µg/mL (≈ 609 µM).
For the compound `Cc1cc(=O)oc2cc(OCCCCCCOc3ccc4c(C)cc(=O)oc4c3)ccc12`, the MIC with Staphylococcus aureus [1] worked out at 512 µg/mL (≈ 1180 µM); with Micrococcus luteus it was 128 µg/mL (≈ 295 µM); in the assay on Salmonella typhi it was 512 µg/mL (≈ 1180 µM); in the assay on Staphylococcus aureus [2], 256 µg/mL (≈ 589 µM); against Aspergillus fumigatus it was 512 µg/mL (≈ 1180 µM); against Escherichia coli it was 256 µg/mL (≈ 589 µM). The MIC in the assay with Proteus vulgaris was found to be 256 µg/mL (≈ 589 µM); against Shigella dysenteriae it was 512 µg/mL (≈ 1180 µM); in the assay with Candida albicans, 512 µg/mL (≈ 1180 µM); against Bacillus subtilis, 128 µg/mL (≈ 295 µM); with Saccharomyces cerevisiae, 256 µg/mL (≈ 589 µM).
With `Cc1cc(=O)oc2cc(OCc3ccc(COc4ccc5c(C)cc(=O)oc5c4)cc3)ccc12`, the MIC in the assay with Staphylococcus aureus [1], in the assay with Micrococcus luteus, in the assay on Salmonella typhi, with Staphylococcus aureus [2], against Aspergillus fumigatus and against Escherichia coli was greater than 512 µg/mL each time. Besides, the MIC is greater than 512 µg/mL in the assay on Proteus vulgaris; greater than 512 µg/mL in the assay with Shigella dysenteriae; greater than 512 µg/mL in the assay with Candida albicans; greater than 512 µg/mL against Bacillus subtilis; 512 µg/mL (≈ 1130 µM) against Saccharomyces cerevisiae.
For `Cc1cc(=O)oc2cc(O)cc(O)c12` [5,7-DIHYDROXY-4-METHYLCOUMARIN], the MIC in the assay with Staphylococcus aureus [1] is 64 µg/mL (≈ 333 µM); against Micrococcus luteus, 64 µg/mL (≈ 333 µM); in the assay on Salmonella typhi, 256 µg/mL (≈ 1330 µM); with Staphylococcus aureus [2], 32 µg/mL (≈ 167 µM); against Aspergillus fumigatus it was 256 µg/mL (≈ 1330 µM); against Escherichia coli, 128 µg/mL (≈ 666 µM). Further, the MIC amounted to 128 µg/mL (≈ 666 µM) in the assay with Proteus vulgaris; 256 µg/mL (≈ 1330 µM) in the assay with Shigella dysenteriae; 64 µg/mL (≈ 333 µM) with Candida albicans; 64 µg/mL (≈ 333 µM) in the assay with Bacillus subtilis; 256 µg/mL (≈ 1330 µM) against Saccharomyces cerevisiae.
Consider `Cc1cc(=O)oc2cc(O)ccc12` [HYMECROMONE], for which the MIC against Staphylococcus aureus [1] was determined as 64 µg/mL (≈ 363 µM); against Micrococcus luteus, 32 µg/mL (≈ 182 µM); against Salmonella typhi, 128 µg/mL (≈ 727 µM); against Staphylococcus aureus [2], 32 µg/mL (≈ 182 µM); against Aspergillus fumigatus, 128 µg/mL (≈ 727 µM); against Escherichia coli, 128 µg/mL (≈ 727 µM). Further, the MIC with Proteus vulgaris was found to be 256 µg/mL (≈ 1450 µM); in the assay on Shigella dysenteriae, 512 µg/mL (≈ 2910 µM); against Candida albicans, 64 µg/mL (≈ 363 µM); in the assay on Bacillus subtilis, 32 µg/mL (≈ 182 µM); against Saccharomyces cerevisiae it was 128 µg/mL (≈ 727 µM).
